Test results published in ChEMBL document CHEMBL2029242 (J Med Chem, 2012).
Calls of active or inactive are those of the source. No cut-off for these calls is given here.

What was measured:
[1] = tested on: A-375; test: Cytotoxicity against human A375 cells expressing BRAF V600E mutant after 72 hrs by cell titer blue assay; format: functional, cell-based; conditions: A-375, 72 h
How it was run: (§1)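 Cells were grown in ATCC-recommended media and kept overnight in 0.5% serum. They were then exposed to compound for 72 h, and Cell Titer Blue was added for 3 h. EC50 came from fluorometric concentration−response curves, run in duplicate and repeated at least once.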

[2] = Tmax in beagle dog at 10 mg/kg, po; format: ADME, organism-based, Canis lupus familiaris; design: dose 10 mg/kg, route oral; conditions: in vivo
How it was run: (§2)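 Male non-naive cynomolgus monkeys (2.6–3.4 kg) and beagle dogs (10.3–11.9 kg), n = 3 each, were dosed in a crossover design with a ≥7-day washout. Doses were 10 mg/kg by nasogastric gavage and 1 mg/kg as a saphenous iv bolus, both free base in 22% HPβCD. Animals were fasted overnight until about 4 h post dose. Femoral plasma was sampled from predose to 24 h and analyzed by LC-MS/MS. Parameters came from noncompartmental analysis; mean ± SD reported.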

[3] = Half life in mouse liver microsomes; format: ADME, Microsome
How it was run: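 Pooled liver microsomes (0.5 mg/mL) in 0.1 M phosphate pH 7.4 with 6.5 mM MgCl2 and compound at 1 μM (0.2% DMSO). NADPH (1 mM) started the reaction at 37 °C, with minus-NADPH and testosterone controls. Aliquots taken at 0, 5, 15, 30 and 60 min were quenched in acetonitrile; duplicates.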

[4] = target: Phosphatidylinositol 4,5-bisphosphate 3-kinase catalytic subunit beta isoform (Homo sapiens, UniProt P42338); test: Inhibition of PIK3-CB in human HEK293 cells after 1 hr by competition binding assay; format: cell-based
How it was run: (§3)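 Unbound kinase was captured on immobilized affinity ligand and quantified by qPCR. Kd came from eleven serial 3-fold dilutions, as the mean of duplicates.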

[5] = target: Aurora kinase A (Homo sapiens, UniProt O14965); test: Inhibition of Aurora A in human HEK293 cells after 1 hr by competition binding assay; format: cell-based
How it was run: (§4)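 KINOMEscan competition binding. Binding reactions ran at rt for 1 h. Unbound kinase was captured on an immobilized affinity ligand and quantified by qPCR. Each kinase was tested individually.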

[6] = target: Serine/threonine-protein kinase PLK1 (Homo sapiens, UniProt P53350); test: Inhibition of PLK1 in human HEK293 cells after 1 hr by competition binding assay; format: cell-based; how it was run: as §4
[7] = tested on: COLO-679; test: Cytotoxicity against human COLO679 cells expressing BRAF V600E mutant after 72 hrs by cell titer blue assay; format: functional, cell-based; conditions: COLO-679, 72 h; how it was run: as §1
[8] = Tmax in Sprague-Dawley rat at 10 mg/kg, po; format: ADME, organism-based; design: dose 10 mg/kg, route oral; conditions: in vivo
How it was run: (§5)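 Male Sprague-Dawley rats (250–350 g, jugular-catheterized) received a single dose either iv at 1 mg/kg in 3:1 PEG400/water (n = 2) or po at 10 mg/kg in Pharmatek #6 (n = 3). Plasma was sampled at 5 min (iv only), 15 and 30 min, and 1, 2, 4, 6 and 24 h. Samples were analyzed by LC-MS/MS after acetonitrile precipitation. Parameters came from noncompartmental linear-trapezoidal analysis of individual animals.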

[9] = tested on: COLO 205; test: Antitumor activity against human COLO205 cells xenografted in athymic nude mouse at 100 mg/kg, po bid for 14 days; format: functional, organism-based; design: dose 100 mg/kg
How it was run: (§6)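 Athymic nude mice carried subcutaneous flank Colo-205 xenografts (1 × 10^6 cells), randomized at 150−200 mm3 (n = 10/group). Oral dosing BID for 14 days in 22% HPβCD against vehicle controls. Caliper volumes W2(L/2) taken three times weekly. Partial regression: volume fell in ≥3 successive measurements to below the starting volume while the tumor stayed palpable.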

[10] = Tmax in Cynomolgus monkey at 10 mg/kg, po; format: ADME, organism-based, Macaca fascicularis; design: dose 10 mg/kg, route oral; conditions: in vivo; how it was run: as §2
[11] = target: Macrophage colony-stimulating factor 1 receptor (Homo sapiens, UniProt P07333); test: Inhibition of CSF1R in human HEK293 cells after 1 hr by competition binding assay; format: cell-based; how it was run: as §3
[12] = Clearance in Sprague-Dawley rat at 1 mg/kg, iv and 10 mg/kg, po; format: ADME, organism-based; conditions: in vivo
How it was run: (§7)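 Single-dose PK. Rats: male Sprague−Dawley, jugular-catheterized, 1 mg/kg iv in 3:1 PEG400/water (n = 2) and 10 mg/kg po in Pharmatek #6 (n = 3). Female athymic nude mice: 100 mg/kg po in Pharmatek #6 (n = 3). Beagle dogs and male cynomolgus monkeys (n = 3): crossover, 1 mg/kg iv and 10 mg/kg po in 22% HPβCD, overnight fast. Plasma LC-MS/MS to 24 h; noncompartmental parameters, mean ± SD.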

[13] = tested on: COLO 205; test: Antitumor activity against human COLO205 cells xenografted in athymic nude mouse assessed as partial tumor regression at 30 mg/kg, po bid for 14 days; format: functional; how it was run: as §6
[14] = target: Cytochrome P450 2C19 (Homo sapiens, UniProt P33261); test: Inhibition of human CYP2C19; format: ADME
How it was run: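 Pooled human liver microsomes (0.25 mg/mL) with NADPH (1 mM) and five pooled probe substrates (testosterone, diclofenac, dextromethorphan, mephenytoin, phenacetin). Test compound ran at eight concentrations, 0.31−40 μM, 20 min at 37 °C, with pooled control inhibitors in parallel. Isoform-specific metabolites were measured by LC-MS/MS.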

[15] = tested on: Mus musculus; test: Toxicity in athymic nude mouse xenografted with human COLO205 cells at 30 mg/kg, po bid for 14 days; format: organism-based, COLO 205; design: dose 30 mg/kg, route oral; conditions: in vivo, 336 h
How it was run: (§8)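 Athymic nude mice (20–25 g) were inoculated subcutaneously in the flank with 1×10^6 Colo-205 cells. At 150–200 mm3 they were randomized (n = 10/group) to oral vehicle (22% HPβCD) or 10, 30 or 100 mg/kg BID for 14 days. Calipers were used three times weekly. Body weight and behavior were monitored, with 7–10 days of follow-up after dosing. Partial regression meant volume falling in ≥3 successive measurements, ending below baseline but still palpable.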

[16] = target: RAF proto-oncogene serine/threonine-protein kinase (Homo sapiens, UniProt P04049); test: Inhibition of CRAF in human HEK293 cells after 1 hr by competition binding assay; format: cell-based
How it was run: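 KINOMEscan competition binding. Binding reactions run at rt for 1 h. Kinase not bound to compound is captured on an immobilized affinity ligand and quantified by qPCR.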

[17] = Volume of distribution in Sprague-Dawley rat at 1 mg/kg, iv and 10 mg/kg, po; format: ADME, organism-based; conditions: in vivo; how it was run: as §5
[18] = target: Dual specificity mitogen-activated protein kinase kinase 2 (Homo sapiens, UniProt P36507); test: Inhibition of MEK2 in human HEK293 cells after 1 hr by competition binding assay; format: cell-based; how it was run: as §4
[19] = tested on: Mus musculus; test: Toxicity in athymic nude mouse xenografted with human COLO205 cells at 10 mg/kg, po bid for 14 days measured upto 1 week post dosing; format: organism-based, COLO 205; design: dose 10 mg/kg, route oral; conditions: in vivo; how it was run: as §8
[20] = Volume of distribution in Cynomolgus monkey at 1 mg/kg, iv and 10 mg/kg, po; format: ADME, organism-based, Macaca fascicularis; conditions: in vivo; how it was run: as §2
[21] = tested on: COLO 205; test: Antitumor activity against human COLO205 cells xenografted in athymic nude mouse at 30 mg/kg, po bid for 14 days; format: functional, organism-based; design: dose 30 mg/kg; how it was run: as §6
[22] = AUC (infinity) in Cynomolgus monkey at 10 mg/kg, po; format: ADME, organism-based, Macaca fascicularis; design: dose 10 mg/kg, route oral, time infinity; conditions: plasma; how it was run: as §7
[23] = Oral bioavailability in Cynomolgus monkey at 10 mg/kg; format: ADME, organism-based, Macaca fascicularis; conditions: in vivo; how it was run: as §2
[24] = Clearance in Cynomolgus monkey at 1 mg/kg, iv and 10 mg/kg, po; format: ADME, organism-based, Macaca fascicularis; conditions: in vivo; how it was run: as §7
[25] = Cmax in Cynomolgus monkey at 10 mg/kg, po; format: ADME, organism-based, Macaca fascicularis; design: dose 10 mg/kg, route oral; conditions: in vivo; how it was run: as §7

Sequence of Dual specificity mitogen-activated protein kinase kinase 2 (P36507 whole entry): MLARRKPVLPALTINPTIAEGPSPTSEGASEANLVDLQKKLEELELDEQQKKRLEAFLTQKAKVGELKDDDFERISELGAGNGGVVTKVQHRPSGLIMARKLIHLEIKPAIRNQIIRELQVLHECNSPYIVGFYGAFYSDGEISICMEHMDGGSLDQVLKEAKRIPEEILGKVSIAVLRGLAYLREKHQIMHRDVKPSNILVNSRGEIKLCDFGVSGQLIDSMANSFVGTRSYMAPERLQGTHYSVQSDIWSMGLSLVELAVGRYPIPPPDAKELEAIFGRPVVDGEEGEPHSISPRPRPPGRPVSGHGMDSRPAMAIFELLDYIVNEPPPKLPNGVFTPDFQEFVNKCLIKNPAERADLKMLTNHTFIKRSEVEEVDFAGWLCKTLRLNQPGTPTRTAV
Sequence of Aurora kinase A (O14965 whole entry): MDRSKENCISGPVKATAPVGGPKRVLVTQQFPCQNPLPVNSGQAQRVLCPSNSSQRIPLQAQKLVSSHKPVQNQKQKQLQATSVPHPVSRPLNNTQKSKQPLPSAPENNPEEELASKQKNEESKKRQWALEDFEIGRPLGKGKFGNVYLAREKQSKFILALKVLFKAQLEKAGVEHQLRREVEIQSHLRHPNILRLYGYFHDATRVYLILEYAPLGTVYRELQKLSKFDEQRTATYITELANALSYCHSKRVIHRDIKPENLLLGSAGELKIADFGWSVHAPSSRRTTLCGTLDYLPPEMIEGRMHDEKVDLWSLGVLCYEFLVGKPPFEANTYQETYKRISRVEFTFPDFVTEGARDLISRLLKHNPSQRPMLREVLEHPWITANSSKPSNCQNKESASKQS
Sequence of Phosphatidylinositol 4,5-bisphosphate 3-kinase catalytic subunit beta isoform (P42338 whole entry, canonical isoform): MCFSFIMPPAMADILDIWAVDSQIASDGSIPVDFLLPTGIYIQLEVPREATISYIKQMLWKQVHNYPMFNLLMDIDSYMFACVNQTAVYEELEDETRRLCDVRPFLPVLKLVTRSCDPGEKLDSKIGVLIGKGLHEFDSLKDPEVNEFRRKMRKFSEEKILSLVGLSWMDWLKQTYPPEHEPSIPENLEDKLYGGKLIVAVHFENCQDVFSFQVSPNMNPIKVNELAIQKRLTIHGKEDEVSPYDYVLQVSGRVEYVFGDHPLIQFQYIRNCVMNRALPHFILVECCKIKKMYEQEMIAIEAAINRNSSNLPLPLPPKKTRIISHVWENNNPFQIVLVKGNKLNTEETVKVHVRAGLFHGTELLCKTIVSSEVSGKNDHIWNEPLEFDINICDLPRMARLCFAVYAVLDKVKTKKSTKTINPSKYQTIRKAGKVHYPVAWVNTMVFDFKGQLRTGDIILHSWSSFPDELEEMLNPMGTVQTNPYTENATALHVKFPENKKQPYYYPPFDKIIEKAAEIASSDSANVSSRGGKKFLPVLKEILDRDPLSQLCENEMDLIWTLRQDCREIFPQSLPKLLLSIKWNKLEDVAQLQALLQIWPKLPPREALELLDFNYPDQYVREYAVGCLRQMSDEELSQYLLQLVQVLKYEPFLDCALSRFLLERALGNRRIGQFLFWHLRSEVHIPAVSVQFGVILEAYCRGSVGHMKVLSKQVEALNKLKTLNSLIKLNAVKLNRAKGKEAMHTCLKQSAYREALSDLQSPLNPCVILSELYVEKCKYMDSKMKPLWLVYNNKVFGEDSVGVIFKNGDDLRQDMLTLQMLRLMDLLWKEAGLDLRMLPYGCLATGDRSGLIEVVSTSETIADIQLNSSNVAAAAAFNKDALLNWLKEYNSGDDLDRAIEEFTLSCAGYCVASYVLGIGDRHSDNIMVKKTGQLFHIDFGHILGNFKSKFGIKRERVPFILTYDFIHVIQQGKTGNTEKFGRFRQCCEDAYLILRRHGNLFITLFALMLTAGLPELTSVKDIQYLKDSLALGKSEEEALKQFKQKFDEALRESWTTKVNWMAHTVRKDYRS
Sequence of RAF proto-oncogene serine/threonine-protein kinase (P04049 whole entry): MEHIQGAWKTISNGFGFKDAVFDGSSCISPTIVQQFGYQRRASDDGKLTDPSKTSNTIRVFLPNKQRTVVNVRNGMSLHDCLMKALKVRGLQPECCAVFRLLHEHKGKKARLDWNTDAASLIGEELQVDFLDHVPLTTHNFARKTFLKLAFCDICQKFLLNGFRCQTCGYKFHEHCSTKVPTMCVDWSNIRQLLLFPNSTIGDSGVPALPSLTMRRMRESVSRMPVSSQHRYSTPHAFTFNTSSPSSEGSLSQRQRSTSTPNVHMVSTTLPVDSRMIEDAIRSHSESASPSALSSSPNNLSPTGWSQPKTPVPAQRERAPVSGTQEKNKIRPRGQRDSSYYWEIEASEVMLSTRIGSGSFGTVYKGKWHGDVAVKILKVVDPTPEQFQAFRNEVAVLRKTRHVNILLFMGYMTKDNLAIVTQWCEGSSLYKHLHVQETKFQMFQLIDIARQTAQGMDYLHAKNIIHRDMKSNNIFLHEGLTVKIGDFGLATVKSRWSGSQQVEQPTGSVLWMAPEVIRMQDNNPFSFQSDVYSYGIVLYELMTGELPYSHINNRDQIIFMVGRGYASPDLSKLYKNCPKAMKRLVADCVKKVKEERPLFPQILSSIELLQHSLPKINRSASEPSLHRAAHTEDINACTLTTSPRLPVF
Sequence of Macrophage colony-stimulating factor 1 receptor (P07333 whole entry): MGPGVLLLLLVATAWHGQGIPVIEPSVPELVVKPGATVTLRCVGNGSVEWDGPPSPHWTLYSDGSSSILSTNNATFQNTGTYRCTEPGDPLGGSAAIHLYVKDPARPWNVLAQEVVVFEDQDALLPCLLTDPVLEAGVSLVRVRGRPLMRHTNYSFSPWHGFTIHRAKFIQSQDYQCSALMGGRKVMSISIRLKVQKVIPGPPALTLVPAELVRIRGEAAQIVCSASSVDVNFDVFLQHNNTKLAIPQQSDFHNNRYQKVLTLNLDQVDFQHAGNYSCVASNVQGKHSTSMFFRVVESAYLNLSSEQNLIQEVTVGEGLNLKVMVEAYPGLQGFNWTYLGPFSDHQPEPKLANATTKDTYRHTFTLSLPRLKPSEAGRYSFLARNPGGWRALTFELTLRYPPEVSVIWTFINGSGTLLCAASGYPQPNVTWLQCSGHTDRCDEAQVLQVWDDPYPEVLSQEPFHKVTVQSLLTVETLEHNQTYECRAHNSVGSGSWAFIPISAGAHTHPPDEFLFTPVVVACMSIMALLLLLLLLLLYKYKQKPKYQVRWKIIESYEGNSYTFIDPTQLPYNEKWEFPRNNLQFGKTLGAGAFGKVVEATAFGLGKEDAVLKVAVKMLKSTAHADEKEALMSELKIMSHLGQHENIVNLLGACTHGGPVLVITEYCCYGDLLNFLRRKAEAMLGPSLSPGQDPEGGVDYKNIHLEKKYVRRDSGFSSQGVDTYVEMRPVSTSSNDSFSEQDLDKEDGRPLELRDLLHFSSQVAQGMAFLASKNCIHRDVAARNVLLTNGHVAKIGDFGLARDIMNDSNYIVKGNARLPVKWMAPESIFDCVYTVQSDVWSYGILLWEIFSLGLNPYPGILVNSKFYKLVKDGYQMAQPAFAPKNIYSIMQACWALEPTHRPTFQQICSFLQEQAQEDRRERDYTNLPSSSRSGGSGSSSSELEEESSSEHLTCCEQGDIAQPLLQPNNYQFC
Sequence of Serine/threonine-protein kinase PLK1 (P53350 whole entry): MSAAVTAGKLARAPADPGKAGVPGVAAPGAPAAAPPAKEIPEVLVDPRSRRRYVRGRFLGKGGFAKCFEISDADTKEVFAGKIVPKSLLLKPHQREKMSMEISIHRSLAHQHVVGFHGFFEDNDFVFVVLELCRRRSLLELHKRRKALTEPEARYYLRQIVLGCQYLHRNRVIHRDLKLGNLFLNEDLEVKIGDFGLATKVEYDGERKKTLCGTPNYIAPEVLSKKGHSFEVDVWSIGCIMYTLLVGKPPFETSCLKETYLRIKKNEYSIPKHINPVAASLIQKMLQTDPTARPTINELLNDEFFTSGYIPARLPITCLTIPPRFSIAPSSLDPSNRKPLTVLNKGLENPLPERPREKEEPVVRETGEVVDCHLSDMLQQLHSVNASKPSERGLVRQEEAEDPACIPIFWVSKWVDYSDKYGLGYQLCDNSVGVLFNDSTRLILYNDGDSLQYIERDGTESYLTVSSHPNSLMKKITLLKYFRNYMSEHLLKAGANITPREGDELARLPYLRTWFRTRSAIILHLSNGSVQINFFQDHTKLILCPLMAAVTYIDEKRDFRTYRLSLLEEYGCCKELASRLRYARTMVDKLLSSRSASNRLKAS
Sequence of Cytochrome P450 2C19 (P33261 whole entry, canonical isoform): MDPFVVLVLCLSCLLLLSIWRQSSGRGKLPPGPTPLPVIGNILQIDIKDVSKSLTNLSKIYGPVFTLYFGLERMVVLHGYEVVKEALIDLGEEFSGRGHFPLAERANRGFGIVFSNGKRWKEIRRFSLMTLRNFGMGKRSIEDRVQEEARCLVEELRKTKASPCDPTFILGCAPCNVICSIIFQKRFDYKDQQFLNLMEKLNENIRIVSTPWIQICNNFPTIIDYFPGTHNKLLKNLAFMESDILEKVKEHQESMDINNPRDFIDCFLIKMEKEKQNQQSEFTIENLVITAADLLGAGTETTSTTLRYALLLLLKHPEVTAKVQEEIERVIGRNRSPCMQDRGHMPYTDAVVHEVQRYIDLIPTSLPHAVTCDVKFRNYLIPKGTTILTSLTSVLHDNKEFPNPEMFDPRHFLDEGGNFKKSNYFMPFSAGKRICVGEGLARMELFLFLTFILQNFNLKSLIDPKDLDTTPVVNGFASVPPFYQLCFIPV

In the case of COc1cc2ncnc(Oc3cccc(NC(=O)Nc4cc(C(C)(C)C(F)(F)F)on4)c3)c2cc1OC [CEP-32496], the IC50 [1] is reported as 78 nM, the Tmax [2] is reported as 2 h and the half-life [3] is reported as greater than 60 min. The Kd [4] was greater than 10 µM, the Kd [5] was greater than 10 µM and the Kd [6] was greater than 10 µM. For the same compound, the EC50 [7] was 211 nM, the Tmax [8] was 2 h and the Activity [9] was “Active”. The Tmax [10] was 4 h, the Kd [11] was 9 nM and the clearance [12] was 3.4 mL/min/kg. For the same compound, the Activity [13] was 40%, the IC50 [14] was 3.4 µM and the Activity [15] was “Non-toxic”. It also gave a Kd [16] of 39 nM, a Vd [17] of 1.6 L/kg and a Kd [18] of 8.3 µM. For the same compound, the Activity [19] was “Non-toxic”, the Vd [20] was 2.5 L/kg and the Activity [21] was “Active”. It also gave an AUC(0-inf) [22] of 92.2 µM·h, a bioavailability [23] of 100% and a clearance [24] of 6.7 mL/min/kg. For the same compound, the Cmax [25] was 4.3 µM.
